Assay outcomes (PubChem BioAssay)
OXTR ag: human OXTR agonism | P30559 | CHO-OTR cells, Fluo-8 calcium fluorescence; normalized: DMSO 0%, oxytocin 100% | activation, % at 3 µM | 320,000 tested, 0.32% active | AID 2435;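 active means activation above the mean of all tested compounds plus 3 SD, cutoff set per screening run, cut at about 20% in these data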;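 further: peak over basal fluorescence ratio from a 100 s FLIPR kinetic read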
OXTR potentiate: potentiators of human oxytocin receptor | P30559 | activation, % at 3 µM | 320,000 tested, 0.061% active | AID 2445 | CHO-OTR cells, Fluo-8 calcium fluorescence, potentiator mode; 0% = oxytocin EC15, 100% = EC100;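 active means activation above that plate's cutoff, the mean activation of tested compounds plus 3 SD, cut at about 6.6% in these data, passing the limit was not always enough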;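 further: 100% uses oxytocin at 75 nM as the full agonist control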
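Measured by – Fluo-8 calcium dye fluorescence · Test system – human OTR in CHO cells · Dosing – one concentration, 3.0 µM compound · Controls – EC15 oxytocin alone as 0%, 75 nM oxytocin as 100% · Evaluation – normalized max/min fluorescence ratio, % activation · Timing – 6 min pre-incubation, 100 s read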
V1aR counter: activates human V1a receptor in oxytocin agonist counter-screen. P37288. CHO-V1R cells, Fluo-8 calcium fluorescence, agonist mode; 0% DMSO, 100% 3 nM vasopressin. activation, % at 3 µM. 320,000 tested, 0.25% active. AID 2797;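 active means activation above the mean activation of all tested compounds plus 3 SD, per screening run, cut at about 20% in these data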;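 further: signal is peak over basal fluorescence ratio across a 100 second FLIPR read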
Target sequence (P37288 whole entry, looked up): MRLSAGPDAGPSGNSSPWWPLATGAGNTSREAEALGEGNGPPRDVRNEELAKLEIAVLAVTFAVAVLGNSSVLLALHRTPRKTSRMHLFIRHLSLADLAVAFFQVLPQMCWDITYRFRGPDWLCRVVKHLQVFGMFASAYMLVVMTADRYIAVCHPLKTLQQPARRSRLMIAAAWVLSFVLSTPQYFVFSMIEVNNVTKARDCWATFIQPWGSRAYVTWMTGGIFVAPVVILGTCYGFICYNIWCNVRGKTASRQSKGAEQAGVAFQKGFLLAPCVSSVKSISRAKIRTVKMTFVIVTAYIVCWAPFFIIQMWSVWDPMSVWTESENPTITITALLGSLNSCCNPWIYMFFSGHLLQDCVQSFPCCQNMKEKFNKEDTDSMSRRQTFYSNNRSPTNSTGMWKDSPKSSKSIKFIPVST
TAAR1 ag: agonists of human TAAR1; CHO RD-HGA16 TAAR1, Fluo-8 calcium fluorescence; vehicle wells 0%, saturating PEA agonist 100%; activation, % at 3 µM; 360,000 tested, 0.99% active; AID 624467;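 active means activation above the mean activation of all test compounds in the run plus 3 SD, cut at about 38% in these data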
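Signal – calcium-sensitive Fluo-8 signal, excitation 470-495, emission 515-575 nm · System – RD-HGA16 (CHO) cells co-expressing Gα16 and hTAAR1 · Incubation – 17-24 h seeding, 75 min 37 °C dye, 30 min RT · Compound dosing – 3 µM single concentration · Repeats – no replicates (n 1)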
TAAR1 antag: human TAAR1 antagonism. inhibition, % at 3 µM. CHO RD-HGA16 TAAR1, Fluo-8 calcium fluorescence, antagonist. Q96RJ0. 360,000 tested, 1.5% active. AID 624466;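 active means inhibition above a per-plate cutoff, the mean inhibition of test compounds on that plate plus 3 SD, cut at about 49% in these data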;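 further: 0% = DMSO plus EC80 beta-PEA response and 100% = DMSO alone without agonist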
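Material: RD-HGA16 CHO cells with stable hTAAR1 and Gα16; Dosing: single nominal final test compound concentration of 3 µM; Schedule: seeding 17-24 h prior, 75-min 37 °C, 30-min RT dye loading; Detection: kinetic Fluo-8 calcium fluorescence measurement; Measure: % inhibition from peak post-agonist over basal fluorescence ratio; Benchmarks: vehicle and agonist controls.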
TAAR1 ag conf: confirmation of human TAAR1 agonists. shares compounds with TAAR1 ag. CHO RD-HGA16 TAAR1, Fluo-8 calcium fluorescence; scaled: DMSO 0%, maximal phenethylamine 100%. activation, % at 3 µM. 2,400 tested, 82% active. AID 651783;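 active means activation above a cutoff set at the run's mean compound activation plus 3 SD, cut at about 39% in these data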
Ga16 ag counter: counter-screen for TAAR1 agonists: nonselective agonists in parental cells | shares compounds with TAAR1 ag | activation, % at 3 µM | CHO-Ga16 parental, Fluo-8 calcium fluorescence; normalized to maximal ATP response, DMSO zero | 2,400 tested, 50% active;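 active means activation above the run cutoff, the mean activation over all tested wells plus 3 SD, cut at about 12% in these data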;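 further: 0% = DMSO wells and 100% = maximal ATP response on the peak over basal ratio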
TAAR1 desensitize: TAAR1 response desensitization, agonist counter-screen. shares compounds with TAAR1 ag. inhibition, % at 3 µM. 2,400 tested, 46% active. CHO RD-HGA16 hTAAR1, Fluo-8 calcium, beta-PEA response inhibition;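 active means inhibition above the run cutoff, the mean inhibition of all test compounds plus 3 SD, cut at about 49% in these data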;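 further: beta-PEA stimulus applied at its EC80; loss of beta-PEA calcium signal after compound pretreatment read as receptor desensitization; 0% = DMSO with beta-PEA at EC80 and 100% = DMSO alone without agonist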
Ga16 nonsel ant: nonselective Ga16 antagonist in TAAR1 agonist counter-screen. CHO-Ga16 ATP-induced calcium, Fluo-8 fluorescence. 2,400 tested, 39% active. shares compounds with TAAR1 ag. inhibition, % at 3 µM;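 active means inhibition above the plate's mean compound inhibition plus 3 SD, computed per plate, cut at about 22% in these data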;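 further: 0% = EC80 ATP with DMSO and 100% = DMSO wells without ATP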
* = called active by the depositor; nt = not tested or not shown. This is a sample that favours compounds with a hit; in the whole collection about 2.3% have one here.

SMILES	OXTR ag	OXTR potentiate	V1aR counter	TAAR1 ag	TAAR1 antag	TAAR1 ag conf	Ga16 ag counter	TAAR1 desensitize	Ga16 nonsel ant
CCOc1ccc(NC(=O)CN2C(=O)NC(C)(c3ccc(OC(F)F)cc3)C2=O)cc1 (configuration not stated)	43*	-17	43*	99*	63*	125*	82*	97*	58*
COc1ccc(N(C(=O)c2snc(C(N)=O)c2N)C(C(=O)NC2CCCC2)c2cccs2)c(OC)c1 (configuration not stated)	-1	-8	0	-3	-27	nt	nt	nt	nt
Nc1nc(-c2ccccc2)cn1/N=C/c1ccccc1	0	1	1	61*	30	93*	5	70*	10
NCCc1nc(-c2ccccc2)cs1	2	3	0	56*	4	73*	0	61*	11
S=C(SSC(=S)N1CCOCC1)N1CCOCC1	nt	nt	nt	56*	-4	54*	23*	11	10
c1ccc(NCCc2ccccn2)cc1	nt	nt	nt	0	22	nt	nt	nt	nt
COc1ccccc1CCNC(=O)C1CCCO1 (configuration not stated)	1	-6	0	43*	13	73*	2	30	5
Cc1ccc(S(=O)(=O)NNC(=S)NCCc2ccccc2)cc1	0	-9	1	35	-22	nt	nt	nt	nt
COc1ccc(NS(=O)(=O)c2cccc(C(=O)NCC3(N4CCOCC4)CCCCC3)c2)cc1	-1	-6	0	1	-8	nt	nt	nt	nt
N#Cc1c(Cl)nc(N/N=C/c2ccccc2)c(Cl)c1Cl	-1	-10	-1	10	29	nt	nt	nt	nt
CC1=C(C(=O)N2CCCCCC2)CC(CC(=O)NCCN2CCOCC2)C(=O)N1CCCN1CCCC1=O (configuration not stated)	nt	nt	nt	2	-2	nt	nt	nt	nt
CCCC1=NN2C(=N)/C(=C\c3cc(C)n(Cc4ccccc4)c3C)C(=O)N=C2S1	48*	-18	43*	117*	101*	111*	96*	106*	100*
CC[C@@H]1Cc2[nH]c(=O)[nH]c(=O)c2[C@H](c2ccc(Cl)cc2)O1	nt	nt	nt	1	-6	nt	nt	nt	nt
Cc1ccc(OCC(=O)Nc2ccc(N3CCN(C(=O)c4ccco4)CC3)cc2)cc1C	8	-31	8	9	40	nt	nt	nt	nt
CC(C)C[C@@H]1COc2cccc(N(C)CCO)c2S(=O)(=O)N1	nt	nt	nt	2	13	nt	nt	nt	nt
CN(CCc1ccccc1)C(C(=O)c1ccc2c(c1)OCO2)c1nnnn1-c1ccccc1NC(=O)OC(C)(C)C (configuration not stated)	nt	nt	nt	86*	78*	85*	1	82*	8
